In ChEMBL document CHEMBL1671641, “1,5-benzodiazepines, a novel class of hepatitis C virus polymerase nonnucleoside inhibitors” (Antimicrob Agents Chemother, 2008):

Key:
[1] = (§1) Cytotoxicity against LTR-Luc transfected human MT4 cells […] after 3 days by ATPLite assay; type: cell-based
[2] = Cytotoxicity against CMV-Luc transfected human HuH7 cells after 5 days; type: cell-based, Huh-7; settings: for CC50 at 120 h: CMV-Luc transfected HuH7 cells; for CC50: huh-7, 120 h, 120 h
Hepatitis C virus [3] = assay: Antiviral activity against Hepatitis C virus 1b infected in human HuH7 cells assessed as inhibition of viral replication after 3 days by luciferase reporter assay; type: functional, organism-based, Hepacivirus hominis, genotype 1b, Huh-7
In short: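 HCV 1b subgenomic luciferase reporter replicon (clone ET) cells, 2,500 per well, were exposed to a nine-point 1/4 dilution series for 3 days. Replication was read as luciferase activity. Values are means ± SD from 2 to 23 independent experiments run in quadruplicate.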

MT4 = assay: as §1; type: cell-based; settings: mt4, 72 h, 72 h
Hepatitis C virus [4] = assay: Inhibition of Hepatitis C virus 1b J4 recombinant NS5B Cdelta 21 RNA dependent RNA polymerase overexpressed in Escherichia coli BL21 (DE3) by RdRp primer-dependent transcription assay; set-up: species or system Hepatitis C virus subtype 1b
Hepatitis C virus [5] = assay: Inhibition of Hepatitis C virus 1b J4 recombinant NS5B Cdelta 21 RNA dependent RNA polymerase overexpressed in Escherichia coli BL21 (DE3) assessed as [alpha-33P]UTP incorporation by RdRp primer-independent transcription assay; set-up: species or system Hepatitis C virus subtype 1b
In short: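 De novo (primer-independent) RdRp assay: 190 nM NS5BΔ21 (1b J4) with 86 nM HCV 3′ UTR template RNA, 0.5 mM each ATP/GTP/CTP, 10 μM UTP plus [α-³³P]UTP, in 20 mM Tris-HCl pH 7.5, 1 mM DTT, 5 mM MgCl₂, 20 mM NaCl. Incubated 2 h at room temperature, stopped with EDTA/tRNA, TCA-precipitated on filters, and scintillation-counted. Quadruplicate.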

Hepatitis C virus [6] = assay: Ratio of EC50 for Hepatitis C virus 796 infected in HuH7 cells to EC50 for Hepatitis C virus 796 harboring NNI P495L mutant site in NS5B infected in HuH7 cells; type: functional, Hepacivirus hominis, Huh-7
In short: (§2)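 NS5B NNI-site mutations were introduced into the genotype 1b ET subgenomic luciferase replicon by site-directed mutagenesis. RNA was made by in vitro transcription and tested in a transient-replication assay.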

Hepatitis C virus [7] = assay: Ratio of EC50 for Hepatitis C virus 796 infected in HuH7 cells to EC50 for Hepatitis C virus 796 harboring NNI M423T mutant site in NS5B infected in HuH7 cells; type: functional, Hepacivirus hominis, Huh-7; in short: as §2
Hepatitis C virus [8] = assay: Ratio of EC50 for Hepatitis C virus 796 infected in HuH7 cells to EC50 for Hepatitis C virus 796 harboring NNI C316Y mutant site in NS5B infected in HuH7 cells; type: functional, Hepacivirus hominis, Huh-7; in short: as §2
Hepatitis C virus [9] = assay: Ratio of EC50 for Hepatitis C virus 796 infected in HuH7 cells to EC50 for Hepatitis C virus 796 harboring NNI Y448A mutant site in NS5B infected in HuH7 cells; type: functional, Hepacivirus hominis, Huh-7; in short: as §2
Hepatitis C virus [10] = assay: Ratio of EC50 for Hepatitis C virus 796 infected in HuH7 cells to EC50 for Hepatitis C virus 796 harboring NNI H95R mutant site in NS5B infected in HuH7 cells; type: functional, Hepacivirus hominis, Huh-7; in short: as §2
Hepatitis C virus [11] = assay: Ratio of EC50 for Hepatitis C virus 796 infected in HuH7 cells to EC50 for Hepatitis C virus 796 harboring NNI M414Q mutant site in NS5B infected in HuH7 cells; type: functional, Hepacivirus hominis, Huh-7; in short: as §2

## CC(=O)N1c2ccccc2NC2=C(C(=O)CC(C)(C)C2)C1c1ccc(OCc2ccccc2)cc1Cl (stereo in doubt; 5)
[1]
  CC50 at 72 h: 16.7 µM
[2]
  CC50 at 120 h: 35.5 µM

## CC(=O)N1c2ccccc2NC2=C(C(=O)CC(C)(C)C2)C1c1ccc(OCc2ccccc2)c(Cl)c1 (stereo in doubt; 4)
[1]
  CC50 at 72 h: 22.1 µM
[2]
  CC50 at 120 h: 40.2 µM
Hepatitis C virus [3]; huh-7
  EC50: 2.2 µM

## CC(=O)N1c2ccccc2NC2=C(C(=O)CC(C)(C)C2)C1c1ccc(OCc2ccccc2)cc1 (single isomer, unassigned; 3b)
MT4
  CC50: 18.3 µM
Hepatitis C virus [4]
  IC50: 86.7 µM
[2]
  CC50: 19.7 µM
Hepatitis C virus [5]
  IC50: 79.1 µM
Hepatitis C virus [3]; huh-7
  EC50: 2 µM

## CC(=O)N1c2ccccc2NC2=C(C(=O)CC(C)(C)C2)C1c1ccc(OCc2ccccc2)cc1 (single isomer, unassigned; 3a)
MT4
  CC50: 22.2 µM
Hepatitis C virus [4]
  IC50: 1 µM
[2]
  CC50: 19.2 µM
Hepatitis C virus [5]
  IC50: 0.54 µM
Hepatitis C virus [3]; huh-7
  EC50: 15.3 µM

## CC(=O)N1c2cccc(O)c2NC2=C(C(=O)CC(C)(C)C2)C1c1ccc(OCc2ccccc2)cc1Cl (stereo in doubt; 7)
[1]
  CC50 at 72 h: 17.8 µM
[2]
  CC50 at 120 h: 13.4 µM
Hepatitis C virus [3]; Hepatitis C virus, genotype 1b, Huh-7, 72 h
  EC50: 1.43 µM

## CC(=O)N1c2ccccc2NC2=C(C(=O)CC(C)(C)C2)C1c1ccc(OCc2ccccc2)cc1Cl (single isomer, unassigned; 5a)
MT4
  CC50: 19.5 µM
Hepatitis C virus [4]
  IC50: 0.33 µM
[2]
  CC50: 49 µM
Hepatitis C virus [3]; huh-7
  EC50: 9.3 µM

## CC(C)C[C@@]1(C(=O)O)C[C@H](C#N)[C@H](c2nccs2)N1C(=O)c1ccc(C(C)(C)C)cc1 [ACYL PYRROLIDINE]
Hepatitis C virus [6]
  fold change (FC): 10
Hepatitis C virus [7]
  fold change (FC): 10
Hepatitis C virus [8]
  fold change (FC): 10
Hepatitis C virus [9]
  fold change (FC): 10
Hepatitis C virus [10]
  fold change (FC): 10
Hepatitis C virus [11]
  fold change (FC): 10
